Test results reported in ChEMBL document CHEMBL4033780, “Lipidated Brartemicin Analogues Are Potent Th1-Stimulating Vaccine Adjuvants” (J Med Chem, 2018).
Numbering of substitutions follows the chain as printed. The source made the active and inactive calls. No cut-off for these calls is given here.

Legend:
Mus musculus [1] = organism: Mus musculus; assay: Adjuvant activity in immunized C57BL/6 mouse assessed as increase in OVA-specific IgG2b production in serum at 0.3 umol treated with ovalbumin for 7 days followed by stimulation with OVA for 7 days and restimulation with OVA measured 24 to 48 hrs post OVA challenge; format: functional
[2] = molecular target: T1, C-type lectin domain family 4 member E (Mus musculus) (UniProt Q9R0Q8); assay: Agonist activity at mincle in wild type C57BL/6 mouse GM-CSF derived BMDM assessed as increase in IL-1beta release at 0.1 to 1 nmol after 24 hrs by sandwich ELISA
T1 sequence (whole entry): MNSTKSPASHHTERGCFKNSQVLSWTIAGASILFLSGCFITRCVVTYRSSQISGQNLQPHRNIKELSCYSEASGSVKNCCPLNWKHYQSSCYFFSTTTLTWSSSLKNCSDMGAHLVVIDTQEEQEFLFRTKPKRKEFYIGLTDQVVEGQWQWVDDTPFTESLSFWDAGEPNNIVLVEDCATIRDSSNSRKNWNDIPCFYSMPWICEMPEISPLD
Procedure, shortened: (§1)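 Wild-type or Mincle−/− C57BL/6 bone marrow was cultured 8 days with GM-CSF 50 ng/mL in complete RPMI. Macrophages were detached with Acutase and seeded on ligand-coated plates (0.1 or 1 nmol/well); LPS 100 ng/mL was used as comparator. Supernatant was taken at 24 h and TNF, IL-6, IL-1β and MIP-2 measured by sandwich ELISA. Representative of three experiments in triplicate (±SD).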

[3] = test system: T2, C-type lectin domain family 4 member E (Homo sapiens), Q9ULY5 [R183A]; assay: Agonist activity at human mincle R183A mutant expressed in NFAT-GFP reporter cells up to 3000 pmol after 18 hrs by flow cytometric analysis; format: cell-based
T2 sequence (whole entry): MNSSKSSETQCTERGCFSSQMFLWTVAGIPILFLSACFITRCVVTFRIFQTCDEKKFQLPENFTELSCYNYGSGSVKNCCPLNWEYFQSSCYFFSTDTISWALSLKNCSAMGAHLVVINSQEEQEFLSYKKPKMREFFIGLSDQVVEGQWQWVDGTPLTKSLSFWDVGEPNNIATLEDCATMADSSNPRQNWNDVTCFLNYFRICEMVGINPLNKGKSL
Procedure, shortened: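 The hMincle R183A mutant, made by site-directed mutagenesis, was retrovirally introduced into 2B4 NFAT-GFP cells expressing FcRγ only. Cells were stimulated on plates coated with increasing ligand amounts for 18 h, and NFAT-GFP was read by flow cytometry. Mean of two independent experiments in duplicate (±SEM).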

[4] = molecular target: T3, C-type lectin domain family 4 member E (Homo sapiens) (UniProt Q9ULY5); assay: Binding affinity to recombinant human mincle extracellular domain fused with human IgG Fc expressed in HEK293T cells at 0.1 nmol by ELISA; format: cell-based; details: HEK-293T
T3 sequence (whole entry): T2 sequence (whole entry) with A183R

Mus musculus [5] = organism: Mus musculus; assay: Adjuvant activity in immunized C57BL/6 mouse assessed as footpad swelling at 0.3 umol treated with ovalbumin for 7 days followed by stimulation with OVA for 7 days measured 24 to 48 hrs post OVA challenge; format: functional
[6] = Toxicity in Atlantic horseshoe crab blood limulus amebocyte lysate by chromogenic endotoxin test; details: limulus polyphemus
Procedure, shortened: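 Endotoxin was measured by chromogenic Limulus amebocyte lysate assay at a sensitivity of ≤0.1 EU/mL.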

BMDM = assay: Immunostimulatory activity in mincle-/- C57BL/6 mouse GM-CSF derived BMDM assessed as increase in IL-6 release at […] after 24 hrs by sandwich ELISA method; format: functional, cell-based; procedure, shortened: as §1

Activity [2]: Active
Activity [3]: inactive
Activity [4]: Active
SMILES: CCCCCCCCCCCCCCCCCCOc1ccc(C(=O)OC[C@H]2O[C@H](O[C@H]3O[C@H](COC(=O)c4ccc(OCCCCCCCCCCCCCCCCCC)cc4O)[C@@H](O)[C@H](O)[C@H]3O)[C@H](O)[C@@H](O)[C@@H]2O)c(O)c1
Activity (Mus musculus [1]): Active
Activity (Mus musculus [5]): inactive
Activity [6]: <= 0.1 EU/ml
Activity (BMDM): inactive
